Measurements published in PMC12011195 (ACS chemical biology, 2024).

Key:
[1] = system: FXN mRNA in GM15850 cells; assay: Co-treatment of SynGRs with BET-binding ligands, FXN mRNA in GM15850 cells; assay type: cell-based, human; details: SynGR1 1 h, then ligand 0.5 μM for 23 h
Outline: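 Patient-derived GM15850 lymphoblasts in RPMI with 15% FBS; compounds dissolved in DMSO. Test compound (1 mM stock, increasing concentrations) added for 1 h, then pan-BET, BD1- or BD2-selective BET ligand at 0.5 μM for 23 h. RNA purified with DNase treatment; cDNA from 400 ng RNA; SYBR qPCR on 100 ng cDNA with FXN and TBP primers; normalised to 0.1% DMSO control.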

[2] = system: FXN expression in patient-derived cells; details: wide array of patient-derived cells; cited from earlier work

Row | Structure (SMILES) | effect of co-treatment with BET ligand on FXN expression activity of SynGR1 [1] | FXN protein levels [2]
1 | COCc1nc2cnc3cc(-c4c(C)noc4C)c(OC[C@H]4CCNC4)cc3c2n1[C@H](C)c1ccccc1 [GSK778] | further stimulated the activity | 
2 | Cc1sc2c(c1C)C(c1ccc(Cl)cc1)=N[C@@H](CC(=O)NCCOCCOCCOCCOCCOCCOCCC(=O)NCCCN(C)CCCNC(=O)CCNC(=O)c1nc(NC(=O)CCNC(=O)c3cc(NC(=O)c4nc(NC(=O)CCNC(=O)c5cc(NC(=O)c6nccn6C)cn5C)cn4C)cn3C)cn1C)c1nnc(C)n1-2 [SynGR1] |  | restoring FXN protein levels
